Test results from ChEMBL document CHEMBL1944602, “Synthesis and biological characterisation of sirtuin inhibitors based on the tenovins” (Bioorg Med Chem, 2012).
Converted amounts (≈) assume the structure as drawn. The source made the active and inactive calls. The rule behind the calls is not given here.

Target: T1, NAD-dependent protein deacetylase sirtuin-1 (Homo sapiens) (UniProt Q96EB6)
T1 sequence (whole entry): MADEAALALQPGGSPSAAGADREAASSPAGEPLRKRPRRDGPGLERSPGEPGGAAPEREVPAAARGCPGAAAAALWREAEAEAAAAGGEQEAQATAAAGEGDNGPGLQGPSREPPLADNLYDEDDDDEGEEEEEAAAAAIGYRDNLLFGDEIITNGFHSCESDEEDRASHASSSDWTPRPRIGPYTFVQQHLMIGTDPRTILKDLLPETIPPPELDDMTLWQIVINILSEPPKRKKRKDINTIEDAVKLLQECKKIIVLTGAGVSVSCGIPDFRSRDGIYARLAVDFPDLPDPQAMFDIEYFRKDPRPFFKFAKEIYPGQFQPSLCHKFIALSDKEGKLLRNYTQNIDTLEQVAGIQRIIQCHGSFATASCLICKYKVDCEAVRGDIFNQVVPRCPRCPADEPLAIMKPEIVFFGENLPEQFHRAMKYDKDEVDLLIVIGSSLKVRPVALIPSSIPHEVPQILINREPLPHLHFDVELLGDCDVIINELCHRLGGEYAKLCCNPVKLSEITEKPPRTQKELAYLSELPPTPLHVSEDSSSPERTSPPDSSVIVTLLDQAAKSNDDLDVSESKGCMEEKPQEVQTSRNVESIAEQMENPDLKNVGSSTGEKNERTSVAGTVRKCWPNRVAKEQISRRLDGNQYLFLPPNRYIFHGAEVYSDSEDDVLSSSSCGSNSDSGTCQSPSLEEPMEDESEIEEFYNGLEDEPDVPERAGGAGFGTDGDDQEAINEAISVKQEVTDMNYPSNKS
Experiment: Inhibition of SirT1 in human ARN8 cells assessed as p53 activation at 20 uM by beta-galactosidase reporter gene assay relative to control
Format: cell-based
Summary of the method: (§1)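 p53-dependent transcription measured with a beta-galactosidase reporter in ARN8 cells, run in triplicate. Read-out is the ratio of signal in treated cells to DMSO-control cells, given to 2 significant figures; a positive or negative activity call is also recorded.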

fold change (FC)	SMILES
12	CC(C)c1ccc(C(=O)NC(=S)Nc2ccc(NC(=O)CCCCN(C)C)cc2)cc1
5.5	CN(C)CCCCNC(=O)c1ccc(NC(=S)NC(=O)c2ccc(C(C)(C)C)cc2)cc1

Target: T1, NAD-dependent protein deacetylase sirtuin-1 (Homo sapiens)
Experiment: Inhibition of SirT1 in human ARN8 cells assessed as p53 activation at 10 uM by beta-galactosidase reporter gene assay relative to control
Format: cell-based
Summary of the method: as §1

fold change (FC)	SMILES
11.1	CC(C)c1ccc(C(=O)NC(=S)Nc2ccc(NC(=O)CCCCN(C)C)cc2)cc1
3.9	CN(C)CCCCNC(=O)c1ccc(NC(=S)NC(=O)c2ccc(C(C)(C)C)cc2)cc1

Target: T1, NAD-dependent protein deacetylase sirtuin-1 (Homo sapiens)
Experiment: Inhibition of SirT1 in human ARN8 cells assessed as p53 activation at 5 uM by beta-galactosidase reporter gene assay relative to control
Format: cell-based
Summary of the method: as §1

fold change (FC)	SMILES
8.7	CC(C)c1ccc(C(=O)NC(=S)Nc2ccc(NC(=O)CCCCN(C)C)cc2)cc1

Target: T1, NAD-dependent protein deacetylase sirtuin-1 (Homo sapiens)
Experiment: Inhibition of SirT1 in human ARN8 cells assessed as p53 activation at 20 uM by beta-galactosidase reporter gene assay
Format: cell-based
Summary of the method: as §1

inhibition	SMILES
Active	CC(C)c1ccc(C(=O)NC(=S)Nc2ccc(NC(=O)CCCCN(C)C)cc2)cc1
Active	CN(C)CCCCNC(=O)c1ccc(NC(=S)NC(=O)c2ccc(C(C)(C)C)cc2)cc1

Target: T1, NAD-dependent protein deacetylase sirtuin-1 (Homo sapiens)
Experiment: Inhibition of SirT1 in human ARN8 cells assessed as p53 activation at 10 uM by beta-galactosidase reporter gene assay
Format: cell-based
Summary of the method: as §1

inhibition	SMILES
Active	CC(C)c1ccc(C(=O)NC(=S)Nc2ccc(NC(=O)CCCCN(C)C)cc2)cc1
Active	CN(C)CCCCNC(=O)c1ccc(NC(=S)NC(=O)c2ccc(C(C)(C)C)cc2)cc1

Test system: not listed separately
Experiment: Solubility of the compound in water by UV spectrophotometry
Format: physicochemical
Summary of the method: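 Extinction coefficient from absorbance at 273 nm of a 7-point 2-fold dilution series in acetonitrile; DMSO used first where needed. Coefficient taken from the slope of absorbance against molar concentration. Used to find the actual concentration of a nominal 100 µM aqueous solution made from 40 mM DMSO stock.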

solubility [µg/mL]	SMILES
0.12 (≈ 0.325 µM)	CC(=O)Nc1ccc(NC(=S)NC(=O)c2ccc(C(C)(C)C)cc2)cc1
> 1.01	CN(C)CCCCCCCC(=O)Nc1ccc(NC(=S)NC(=O)c2ccc(C(C)(C)C)cc2)cc1.Cl
> 0.97	CN(C)CCCCCC(=O)Nc1ccc(NC(=S)NC(=O)c2ccc(C(C)(C)C)cc2)cc1.Cl

Target: T1, NAD-dependent protein deacetylase sirtuin-1 (Homo sapiens)
Experiment: Inhibition of SirT1 in human ARN8 cells assessed as p53 activation at 5 uM by beta-galactosidase reporter gene assay
Format: cell-based
Summary of the method: as §1

inhibition	SMILES
Active	CC(C)c1ccc(C(=O)NC(=S)Nc2ccc(NC(=O)CCCCN(C)C)cc2)cc1

Target: T2, NAD-dependent protein deacetylase sirtuin-2 (Homo sapiens, UniProt Q8IXJ6)
T2 sequence (Q8IXJ6 whole entry): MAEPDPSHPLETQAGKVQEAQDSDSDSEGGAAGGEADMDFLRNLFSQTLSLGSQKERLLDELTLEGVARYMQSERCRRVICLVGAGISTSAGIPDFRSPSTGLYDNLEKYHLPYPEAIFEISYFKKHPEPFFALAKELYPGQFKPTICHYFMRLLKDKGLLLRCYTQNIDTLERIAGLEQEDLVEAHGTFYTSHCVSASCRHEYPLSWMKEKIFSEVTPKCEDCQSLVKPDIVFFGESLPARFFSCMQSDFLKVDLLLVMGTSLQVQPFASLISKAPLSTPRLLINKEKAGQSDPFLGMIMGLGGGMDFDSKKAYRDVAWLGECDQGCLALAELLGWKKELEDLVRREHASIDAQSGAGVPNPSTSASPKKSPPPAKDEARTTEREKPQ
Experiment: Inhibition of recombinant human SitT2 by Fluor de Lys fluorescence assay

IC50 [µM]	SMILES
41.7	CN(C)CCCCCCCC(=O)Nc1ccc(NC(=S)NC(=O)c2ccc(C(C)(C)C)cc2)cc1.Cl
21.3	CN(C)CCCCCC(=O)Nc1ccc(NC(=S)NC(=O)c2ccc(C(C)(C)C)cc2)cc1.Cl
5.71	CC(C)c1ccc(C(=O)NC(=S)Nc2ccc(NC(=O)CCCCN(C)C)cc2)cc1
12.4	CN(C)CCCCNC(=O)c1ccc(NC(=S)NC(=O)c2ccc(C(C)(C)C)cc2)cc1

Target: T1, NAD-dependent protein deacetylase sirtuin-1 (Homo sapiens)
Experiment: Inhibition of recombinant human SitT1 at 60 uM by Fluor de Lys fluorescence assay
Summary of the method: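 Human recombinant SirT1 deacetylation measured with the Fluor de Lys fluorescence kit at a fixed 60 µM inhibitor. Tested on two separate occasions; percent inhibition reported as a mean weighted to the standard error.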

inhibition [%]	SMILES
6.6	CN(C)CCCCC(=O)Nc1ccc(N(C)C(=S)NC(=O)c2ccc(C(C)(C)C)cc2)cc1
70.9	CN(C)CCCCCCCC(=O)Nc1ccc(NC(=S)NC(=O)c2ccc(C(C)(C)C)cc2)cc1.Cl
96.2	CN(C)CCCCCC(=O)Nc1ccc(NC(=S)NC(=O)c2ccc(C(C)(C)C)cc2)cc1.Cl
52.9	CC(C)c1ccc(C(=O)NC(=S)Nc2ccc(NC(=O)CCCCN(C)C)cc2)cc1
72.5	CN(C)CCCCNC(=O)c1ccc(NC(=S)NC(=O)c2ccc(C(C)(C)C)cc2)cc1

Target: T3, NAD-dependent protein deacetylase sirtuin-1 (Homo sapiens, UniProt Q96EB6)
T3 sequence (Q96EB6 whole entry): T1 sequence (whole entry)
Experiment: Inhibition of recombinant human SitT1 by Fluor de Lys fluorescence assay

IC50 [µM]	SMILES
42.7	CC(C)c1ccc(C(=O)NC(=S)Nc2ccc(NC(=O)CCCCN(C)C)cc2)cc1
17.9	CN(C)CCCCNC(=O)c1ccc(NC(=S)NC(=O)c2ccc(C(C)(C)C)cc2)cc1

Target: T1, NAD-dependent protein deacetylase sirtuin-1 (Homo sapiens)
Experiment: Inhibition of SirT1 assessed as increase in p53 expression in human MCF7 cells at 10 uM after 6 hrs by Western blotting
Format: cell-based
Summary of the method: (§2)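 MCF-7 cells grown in DMEM with 10% FCS and gentamycin, seeded at 2 × 10⁵ per well on collagen-coated plates and incubated 42 h at 37 °C in 5% CO2. Compound in DMSO was added for 6 h. Lysis in LDS buffer, protein equalised by BCA, 4–12% bis-tris SDS-PAGE, PVDF blot. Total p53 detected with DO.1, PCNA as loading control, ECL detection. Scored semi-quantitatively against untreated level.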

inhibition	SMILES
inactive	CN(C)CCCCC(=O)Nc1ccc(N(C)C(=S)NC(=O)c2ccc(C(C)(C)C)cc2)cc1
Active	CC(=O)Nc1ccc(NC(=S)NC(=O)c2ccc(C(C)(C)C)cc2)cc1
Active	CN(C)CCCCCCCC(=O)Nc1ccc(NC(=S)NC(=O)c2ccc(C(C)(C)C)cc2)cc1.Cl
Active	CN(C)CCCCCC(=O)Nc1ccc(NC(=S)NC(=O)c2ccc(C(C)(C)C)cc2)cc1.Cl

Target: T1, NAD-dependent protein deacetylase sirtuin-1 (Homo sapiens)
Experiment: Inhibition of SirT1 assessed as increase in p53 expression in human MCF7 cells at 5 uM after 6 hrs by Western blotting
Format: cell-based
Summary of the method: as §2

inhibition	SMILES
inactive	CN(C)CCCCC(=O)Nc1ccc(N(C)C(=S)NC(=O)c2ccc(C(C)(C)C)cc2)cc1
Active	CC(=O)Nc1ccc(NC(=S)NC(=O)c2ccc(C(C)(C)C)cc2)cc1
Active	CN(C)CCCCCCCC(=O)Nc1ccc(NC(=S)NC(=O)c2ccc(C(C)(C)C)cc2)cc1.Cl
Active	CN(C)CCCCCC(=O)Nc1ccc(NC(=S)NC(=O)c2ccc(C(C)(C)C)cc2)cc1.Cl

Target: T1, NAD-dependent protein deacetylase sirtuin-1 (Homo sapiens)
Experiment: Inhibition of SirT1 assessed as increase in p53 expression in human MCF7 cells at 2 uM after 6 hrs by Western blotting
Format: cell-based
Summary of the method: as §2

inhibition	SMILES
inactive	CN(C)CCCCC(=O)Nc1ccc(N(C)C(=S)NC(=O)c2ccc(C(C)(C)C)cc2)cc1
Active	CC(=O)Nc1ccc(NC(=S)NC(=O)c2ccc(C(C)(C)C)cc2)cc1
Active	CN(C)CCCCCCCC(=O)Nc1ccc(NC(=S)NC(=O)c2ccc(C(C)(C)C)cc2)cc1.Cl
Active	CN(C)CCCCCC(=O)Nc1ccc(NC(=S)NC(=O)c2ccc(C(C)(C)C)cc2)cc1.Cl
